Measured values from PMC4462344 (Cancer Science, 2014).
Several values for one entry are separate records, joined by “and”; a condition that tells them apart may be missing. Equal entries are not always repeated. Marks after values point to notes of the source that are not given here.

Key:
Format in all cases: in vivo, Japanese CRPC patients
[1] = test system: castration-resistant prostate cancer; assay: Efficacy: objective tumor response by RECIST
Outline: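 Patients with measurable lesions were assessed for objective tumour response by RECIST. Dosing was once-daily oral abiraterone acetate (250, 500 or 1000 mg, the 1000 mg given 1 h premeal or 2 h postmeal) in 28-day cycles, with prednisone 5 mg twice daily added from cycle 1 day 8 onward.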

[2] = test system: corticosterone; assay: Pharmacodynamics: serum corticosterone concentration
Outline: (§1)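 Serum corticosterone, 11-deoxycorticosterone, testosterone and DHEA-S were measured at baseline and on days 2 and 8 of cycle 1. Abiraterone acetate was given orally once daily after an overnight fast, with no food for ≥1 h after dosing. It was given alone days 1–7, then with prednisone 5 mg twice daily. Results are summarised as change from baseline.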

[3] = test system: dehydroepiandrosterone sulfate (DHEA-S); assay: Pharmacodynamics: serum DHEA-S concentration
Outline: as §1

[4] = test system: prostate-specific antigen (PSA); assay: Efficacy: PSA response; details: for patients who achieved ≥50% PSA decline from baseline at one or more evaluation time points: entire treatment period; for mean percentage change from baseline in PSA levels: week 12
Outline: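 Oral abiraterone acetate given once daily in 28-day cycles to chemotherapy-naïve patients on continued LHRH agonist or post-orchiectomy: monotherapy days 1–7 of cycle 1, then with prednisone 5 mg twice daily. PSA measured at screening and day 1 of each cycle. Response was a ≥50% fall from baseline confirmed to persist ≥4 weeks, per PCWG2.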

[5] = test system: testosterone; assay: Pharmacodynamics: serum testosterone concentration
Outline: as §1

[6] = test system: 11-deoxycorticosterone; assay: Pharmacodynamics: serum 11-deoxycorticosterone concentration
Outline: as §1

[7] = Plasma abiraterone acetate and abiraterone pharmacokinetics
Outline: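 Venous blood was drawn at predose and 0.5–12 h after dosing on cycle 1 days 1, 7 and 15 (monotherapy days 1–7; prednisone 5 mg twice daily from day 8), plus 24-h and trough samples. Samples were taken on NaF, spun at 1300 g and 4°C for 10 min, and stored at −20°C. Assay was validated LC/MS/MS (LLOQ 0.220 ng/mL). Cmax, tmax and AUC24 came from non-compartmental analysis.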

[8] = Cycle 1 Day 2, 1000 (+2 h) mg (n = 6)
[9] = Cycle 1 Day 2, 1000 (−1 h) mg (n = 6)
[10] = Cycle 1 Day 8, 1000 (+2 h) mg (n = 6)
[11] = Cycle 1 Day 8, 1000 (−1 h) mg (n = 6)

With `CC(=O)O[C@H]1CC[C@@]2(C)C(=CC[C@@H]3[C@@H]2CC[C@]2(C)C(c4cccnc4)=CC[C@@H]32)C1` [Abiraterone acetate] the “patients in whom the disease had progressed (RECIST)” value ([1]; 250 mg) was 1 patients, the “patients with stable disease (RECIST)” value ([1]; 250 mg) was 1 patients and the “patients with partial response (RECIST)” value ([1]; 500 mg) was 1 patients. For the same molecule, the “patients with stable disease (RECIST)” value ([1]; 500 mg) was 2 patients, the “patients in whom the disease had progressed (RECIST)” value ([1]; 1000 (+2 h) mg) was 1 patients and the “patients with partial response (RECIST)” value ([1]; 1000 (−1 h) mg) was 1 patients. The “patients with stable disease (RECIST)” value ([1]; 1000 (−1 h) mg) was 2 patients, the “patients in whom the disease had progressed (RECIST)” value ([1]; all cohorts) was 2 patients and the “patients with partial response (RECIST)” value ([1]; all cohorts) was 2 patients. For the same molecule, the “patients with stable disease (RECIST)” value ([1]; all cohorts) was 5 patients, the “Corticosterone, mean (SD) change from baseline” value ([2]; Cycle 1 Day 2, 250 mg (n = 9)) was 1097.1 (687.41) ng/dL and the “Corticosterone, mean (SD) change from baseline” value ([2]; Cycle 1 Day 2, 500 mg (n = 6)) was 2914.8 (1543.83) ng/dL. For the same molecule, the “Corticosterone, mean (SD) change from baseline” value [2, 8] was 4227.3 (2814.68) ng/dL, the “Corticosterone, mean (SD) change from baseline” value [2, 9] was 1957.2 (1008.74) ng/dL and the “Corticosterone, mean (SD) change from baseline” value ([2]; Cycle 1 Day 8, 250 mg (n = 9)) was 2015.2 (769.39) ng/dL. The “Corticosterone, mean (SD) change from baseline” value ([2]; Cycle 1 Day 8, 500 mg (n = 6)) was 4086.5 (2478.82) ng/dL, the “Corticosterone, mean (SD) change from baseline” value [2, 10] was 6426.2 (2212.64) ng/dL and the “Corticosterone, mean (SD) change from baseline” value [2, 11] was 5147.8 (1642.75) ng/dL. The “DHEA-S, mean (SD) change from baseline” value ([3]; Cycle 1 Day 2, 250 mg (n = 9)) was −19.1 (13.49) ug/dL, the “DHEA-S, mean (SD) change from baseline” value ([3]; Cycle 1 Day 2, 500 mg (n = 6)) was −28.3 (24.32) ug/dL and the “DHEA-S, mean (SD) change from baseline” value [3, 8] was −53.3 (34.14) ug/dL. The “DHEA-S, mean (SD) change from baseline” value [3, 9] was −59.7 (49.87) ug/dL, the “DHEA-S, mean (SD) change from baseline” value ([3]; Cycle 1 Day 8, 250 mg (n = 9)) was −35.7 (25.51) ug/dL and the “DHEA-S, mean (SD) change from baseline” value ([3]; Cycle 1 Day 8, 500 mg (n = 6)) was −38.5 (37.31) ug/dL. The “DHEA-S, mean (SD) change from baseline” value [3, 10] was −76.8 (54.02) ug/dL, the “DHEA-S, mean (SD) change from baseline” value [3, 11] was −95.3 (77.99) ug/dL and the PSA response rate ([4]; 250 mg cohort) was 67%. The PSA response rate ([4]; 500 mg cohort, listed as AA) was 50%, the PSA response rate ([4]; 1000 (+2 h) mg cohort, listed as AA) was 83% and 83.3% and the PSA response rate ([4]; 1000 (−1 h) mg cohort, listed as AA) was 67% and 66.7%. For the same molecule, the “patients with ≥50% PSA decline confirmed to be maintained for at least 4 weeks” value ([4]; all cohorts) was 18/27, the “overall PSA response rate” value ([4]; all cohorts (N = 27), ≥50% decline maintained ≥4 weeks) was 67% and the “patients from each dose-group with ≥50% PSA reduction” value ([4]; each dose-group) was “At least 3 patients”. For the same molecule, the “patients who achieved ≥50% PSA decline from baseline at one or more evaluation time points” value (from here on “patients who achieved ≥50% PSA decline”) ([4]; 250 mg) was 7 patients, the “patients who achieved ≥50% PSA decline” value ([4]; 500 mg) was 3 patients and the “patients who achieved ≥50% PSA decline” value ([4]; 1000 (+2 h) mg) was 5 patients. The “patients who achieved ≥50% PSA decline” value ([4]; 1000 (−1 h) mg) was 5 patients, the “patients who achieved ≥50% PSA decline” value ([4]; all cohorts) was 20/27 and the “mean percentage change from baseline in PSA levels” value (“mean percentage change” for short) ([4]; 250 mg) was −51.2%. The “mean percentage change” value ([4]; 500 mg) was −29.1%, the “mean percentage change” value ([4]; 1000 mg (+2 h)) was −37.6% and the “mean percentage change” value ([4]; 1000 mg (−1 h)) was −60.4%. The “Testosterone, mean (SD) change from baseline” value (from here on “Testosterone, mean (SD) change”) ([5]; Cycle 1 Day 2, 250 mg (n = 9)) was −3.6 (3.64) ng/dL, the “Testosterone, mean (SD) change” value ([5]; Cycle 1 Day 2, 500 mg (n = 6)) was −4.8 (3.06) ng/dL and the “Testosterone, mean (SD) change” value [5, 8] was −7.5 (1.87) ng/dL. The “Testosterone, mean (SD) change” value [5, 9] was −8.0 (3.22) ng/dL, the “Testosterone, mean (SD) change” value ([5]; Cycle 1 Day 8, 250 mg (n = 9)) was −6.2 (4.06) ng/dL and the “Testosterone, mean (SD) change” value ([5]; Cycle 1 Day 8, 500 mg (n = 6)) was −8.2 (3.82) ng/dL. For the same molecule, the “Testosterone, mean (SD) change” value [5, 10] was −9.2 (2.32) ng/dL, the “Testosterone, mean (SD) change” value [5, 11] was −10.8 (6.21) ng/dL and the “mean change from baseline in testosterone levels, range over cohorts” value ([5]; day 8 in cycle 1, 250-1000 mg) was -10.8 to -6.2 ng/dL. For the same molecule, the “11-deoxycorticosterone, mean (SD) change from baseline” value ([6]; Cycle 1 Day 2, 250 mg (n = 8)) was 22.9 (10.13) ^† ng/dL, the “11-deoxycorticosterone, mean (SD) change from baseline” value ([6]; Cycle 1 Day 2, 500 mg (n = 6)) was 40.3 (16.79) ng/dL and the “11-deoxycorticosterone, mean (SD) change from baseline” value [6, 8] was 45.7 (61.09) ng/dL. The “11-deoxycorticosterone, mean (SD) change from baseline” value [6, 9] was 36.3 (17.22) ng/dL, the “11-deoxycorticosterone, mean (SD) change from baseline” value ([6]; Cycle 1 Day 8, 250 mg (n = 8)) was 45.9 (13.35) ^† ng/dL and the “11-deoxycorticosterone, mean (SD) change from baseline” value ([6]; Cycle 1 Day 8, 500 mg (n = 6)) was 78.8 (36.41) ng/dL. The “11-deoxycorticosterone, mean (SD) change from baseline” value [6, 10] was 112.3 (65.15) ng/dL, the “11-deoxycorticosterone, mean (SD) change from baseline” value [6, 11] was 79.2 (51.53) ng/dL and the “plasma AA concentrations” value ([7]; most plasma concentrations, all cohorts, LLOQ 0.220 ng/mL) was “below the quantification limit”.
In the case of `C[C@]12CC[C@H](O)CC1=CC[C@@H]1[C@@H]2CC[C@]2(C)C(c3cccnc3)=CC[C@@H]12` [abiraterone], the “mean Cmax and AUC24 of abiraterone, 2 h postmeal versus 1 h premeal” value ([7]; 1000 mg cohort, overall) is reported as 3.1–6.0 times, the “abiraterone Cmax and AUC24, 2 h postmeal versus 1 h premeal” value ([7]; AA 1000 mg multiple doses) is reported as “approximately threefold to sixfold” and the “accumulation index for AUC24 of abiraterone” value ([7]; irrespective of dose) is reported as 1.40–1.69. The “accumulation index for Cmax of abiraterone” value ([7]; irrespective of dose) was 1.31–1.74 and the “time at which steady state of plasma abiraterone was reached” value ([7]; regardless of dose) was ≤ 7 days.
